Source: ChEMBL document CHEMBL1124863, “Antiandrogenic steroidal sulfonylpyrazoles” (1990)
Activity calls are given as the source filed them. The rule behind the calls is not given here.

Biological target: T1, Androgen receptor (Rattus norvegicus) (UniProt P15207)
T1 sequence (whole entry): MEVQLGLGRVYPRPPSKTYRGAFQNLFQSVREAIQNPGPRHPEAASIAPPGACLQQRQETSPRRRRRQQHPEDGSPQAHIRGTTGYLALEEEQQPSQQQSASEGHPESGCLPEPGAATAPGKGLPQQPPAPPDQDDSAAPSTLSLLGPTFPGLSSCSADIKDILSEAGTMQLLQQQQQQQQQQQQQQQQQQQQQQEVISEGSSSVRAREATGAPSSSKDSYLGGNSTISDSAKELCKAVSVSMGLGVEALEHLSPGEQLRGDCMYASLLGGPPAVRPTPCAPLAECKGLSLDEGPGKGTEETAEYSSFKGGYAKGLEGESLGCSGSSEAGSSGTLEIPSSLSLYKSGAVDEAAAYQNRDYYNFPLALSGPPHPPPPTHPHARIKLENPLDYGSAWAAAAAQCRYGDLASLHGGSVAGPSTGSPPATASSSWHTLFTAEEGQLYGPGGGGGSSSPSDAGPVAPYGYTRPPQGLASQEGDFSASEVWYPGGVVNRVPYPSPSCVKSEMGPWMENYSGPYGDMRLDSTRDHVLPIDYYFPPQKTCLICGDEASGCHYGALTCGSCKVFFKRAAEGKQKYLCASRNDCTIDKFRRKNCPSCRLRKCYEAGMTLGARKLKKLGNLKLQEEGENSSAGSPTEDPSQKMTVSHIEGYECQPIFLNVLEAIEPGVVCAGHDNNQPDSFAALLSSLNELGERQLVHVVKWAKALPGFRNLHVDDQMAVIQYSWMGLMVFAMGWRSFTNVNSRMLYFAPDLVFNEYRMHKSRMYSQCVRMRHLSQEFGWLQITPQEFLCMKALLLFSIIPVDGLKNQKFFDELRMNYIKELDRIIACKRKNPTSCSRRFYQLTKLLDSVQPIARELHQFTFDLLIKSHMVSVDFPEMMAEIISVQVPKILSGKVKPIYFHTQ
Assay: Anti-androgenic activity, inhibition of testosterone propionate induced rat ventral prostate (castrated immature rat) weight gain
Format: functional
Details: Prostate gland
How it was run: (§1)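 Weanling male Sprague-Dawley rats castrated; dosing began 1 week later, grouped by body weight. […] Rats weighed and killed the next day; ventral prostate removed, blotted, weighed. ED50 read graphically as dose halving TP-stimulated prostate weight gain.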

Compound	ED50 [mg/kg]
C=C[C@]1(O)CCC2C3CC[C@H]4Cc5nn(S(C)(=O)=O)cc5C[C@]4(C)C3CC[C@@]21C (stereo partly specified)	33

Biological target: T1, Androgen receptor (Rattus norvegicus)
Details: Prostate gland

Compound	Increase
C#C[C@]1(O)CCC2C3CCC4=C(C)c5nn(S(C)(=O)=O)cc5C[C@]4(C)C3CC[C@@]21C (stereo partly specified)	inactive
C#C[C@]1(O)CCC2C3CC[C@H]4Cc5c(c[nH][n+]5S(C)(=O)=O)C[C@]4(C)C3CC[C@@]21C (stereo partly specified)	inactive
C[C@]12Cc3cn(S(C)(=O)=O)nc3C=C1CCC1C2CC[C@@]2(C)C1CC[C@]2(C)O (stereo partly specified)	inactive
C#C[C@]1(O)CCC2C3CCC4=Cc5nn(S(C)(=O)=O)cc5C[C@]4(C)C3CC[C@@]21C (stereo partly specified)	inactive
CC(C)(O)C(=O)Nc1ccc([N+](=O)[O-])c(C(F)(F)F)c1 [HYDROXYFLUTAMIDE]	inactive
CC[C@]1(O)CCC2C3CC[C@H]4Cc5nn(S(C)(=O)=O)cc5C[C@]4(C)C3CC[C@@]21C (stereo partly specified)	inactive
C=C[C@]1(O)CCC2C3CC[C@H]4Cc5nn(S(C)(=O)=O)cc5C[C@]4(C)C3CC[C@@]21C (stereo partly specified)	inactive
C#C[C@]1(O)CC[C@H]2[C@@H]3CC[C@H]4Cc5nn(S(C)(=O)=O)cc5C[C@]4(C)[C@H]3CC[C@@]21C (stereo in doubt; 1)	inactive
CC1=C2CCC3C(CC[C@@]4(C)C3CC[C@]4(C)O)[C@@]2(C)Cc2cn(S(C)(=O)=O)nc21 (stereo partly specified)	inactive
C#C[C@]1(O)CC[C@H]2[C@@H]3CC[C@H]4Cc5nn(S(C)(=O)=O)cc5C[C@]4(C)[C@H]3CC[C@@]21C (stereo in doubt; 28)	inactive
C[C@]1(O)CCC2C3CC[C@H]4Cc5nn(S(C)(=O)=O)cc5C[C@]4(C)C3CC[C@@]21C (stereo partly specified)	inactive
C[C@]12CCC3C(CC[C@H]4Cc5nn(S(C)(=O)=O)cc5C[C@]34C)C1CCC2=O (stereo partly specified)	inactive

Species: Rattus norvegicus
Assay: Antiandrogenic activity as the dose required to inhibit testosterone propionate-induced rat ventral prostate weight gain in castrated immature rat by 50%.
Format: functional, Prostate gland
Details: not given
How it was run: as §1

Compound	ED50 [mg/kg]
C#C[C@]1(O)CC[C@H]2[C@@H]3CC[C@H]4Cc5nn(S(C)(=O)=O)cc5C[C@]4(C)[C@H]3CC[C@@]21C (stereo in doubt; 28) [ZANOTERONE]	40
C#C[C@]1(O)CC[C@H]2[C@@H]3CC[C@H]4Cc5nn(S(C)(=O)=O)cc5C[C@]4(C)[C@H]3CC[C@@]21C (stereo in doubt; 1) [ZANOTERONE]	15

Same assay, conditions: Rattus norvegicus, Prostate gland; read-out: ED50

Compound	ED50 [mg/kg]
CC(=O)[C@@]1(O)CC[C@H]2[C@@H]3C=C(Cl)C4=CC(=O)[C@@H]5C[C@@H]5[C@]4(C)[C@H]3CC[C@@]21C [CYPROTERONE]	87
C#C[C@]1(O)CCC2C3CC[C@H]4Cc5n[nH]cc5C[C@]4(C)C3CC[C@@]21C (stereo partly specified)	50
C#C[C@]1(O)CCC2C3CCC4=C(C)c5nn(S(C)(=O)=O)cc5C[C@]4(C)C3CC[C@@]21C (stereo partly specified)	14
C#C[C@]1(O)CCC2C3CC[C@H]4Cc5c(c[nH][n+]5S(C)(=O)=O)C[C@]4(C)C3CC[C@@]21C (stereo partly specified)	> 100
C[C@]12Cc3cn(S(C)(=O)=O)nc3C=C1CCC1C2CC[C@@]2(C)C1CC[C@@H]2O (stereo partly specified)	> 100
C[C@]12Cc3cn(S(C)(=O)=O)nc3C=C1CCC1C2CC[C@@]2(C)C1CC[C@]2(C)O (stereo partly specified)	16
C#C[C@]1(O)CCC2C3CC[C@H]4Cc5nn(S(=O)(=O)CCC)cc5C[C@]4(C)C3CC[C@@]21C (stereo partly specified)	< 100
C#C[C@]1(O)CCC2C3CCC4=C(Cl)c5nn(S(C)(=O)=O)cc5C[C@]4(C)C3CC[C@@]21C (stereo partly specified)	> 100
C#C[C@]1(O)CCC2C3CCC4=Cc5nn(S(C)(=O)=O)cc5C[C@]4(C)C3CC[C@@]21C (stereo partly specified)	< 100
CC(C)(O)C(=O)Nc1ccc([N+](=O)[O-])c(C(F)(F)F)c1 [HYDROXYFLUTAMIDE]	4
CC[C@]1(O)CCC2C3CC[C@H]4Cc5nn(S(C)(=O)=O)cc5C[C@]4(C)C3CC[C@@]21C (stereo partly specified)	41
CC(=O)O[C@]1(C(C)=O)CC[C@H]2[C@@H]3C=C(Cl)C4=CC(=O)[C@@H]5C[C@@H]5[C@]4(C)[C@H]3CC[C@@]21C [CYPROTERONE ACETATE]	18
CC(C)C(=O)Nc1ccc([N+](=O)[O-])c(C(F)(F)F)c1 [FLUTAMIDE]	5
C#C[C@]1(O)CCC2C3CC[C@H]4Cc5nn(S(=O)(=O)C(C)C)cc5C[C@]4(C)C3CC[C@@]21C (stereo partly specified)	> 100
C#C[C@]1(O)CCC2C3CC[C@H]4Cc5nn(S(=O)(=O)CC)cc5C[C@]4(C)C3CC[C@@]21C (stereo partly specified)	100
C[C@]12CCC3C(CC[C@H]4Cc5nn(S(C)(=O)=O)cc5C[C@]34C)C1CC[C@@H]2O (stereo partly specified)	> 100
CC(O)(CS(=O)(=O)c1ccc(F)cc1)C(=O)Nc1ccc(C#N)c(C(F)(F)F)c1 (stereo unspecified) [BICALUTAMIDE]	4
C#C[C@]1(O)CCC2C3CC[C@H]4Cc5nn(S(=O)(=O)CCCC)cc5C[C@]4(C)C3CC[C@@]21C (stereo partly specified)	> 100
CC1=C2CCC3C(CC[C@@]4(C)C3CC[C@]4(C)O)[C@@]2(C)Cc2cn(S(C)(=O)=O)nc21 (stereo partly specified)	3
C[C@]1(O)CCC2C3CC[C@H]4Cc5nn(S(C)(=O)=O)cc5C[C@]4(C)C3CC[C@@]21C (stereo partly specified)	10
C[C@]12CCC3C(CC[C@H]4Cc5nn(S(C)(=O)=O)cc5C[C@]34C)C1CCC2=O (stereo partly specified)	100
